Laboratory results as given in ChEMBL document CHEMBL4359823, “Switching on the activity of 1,5-diaryl-pyrrole derivatives against drug-resistant ESKAPE bacteria: Structure-activity relationships and mode of action studies” (Eur J Med Chem, 2019).
≈ marks a conversion by molar mass, not a printed value.

Columns and labels:
Assay type in all cases: functional
Pseudomonas aeruginosa [1] = experiment: Antibacterial activity against Pseudomonas aeruginosa NCTC13437 measured after overnight incubation by microbroth dilution method
Outline: (§1)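 Microbroth dilution MIC. Compound DMSO stocks were diluted in water as a 2-fold series. Overnight TSB cultures were back-diluted to OD 0.01 and mixed 1:1 with compound. Plates were incubated overnight at 37 °C. MIC was the lowest concentration without visible growth (<0.1 OD600), run in duplicate.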

Escherichia coli = experiment: Antibacterial activity against Escherichia coli NCTC12923 measured after overnight incubation by microbroth dilution method; outline: as §1
Staphylococcus aureus [2] = experiment: Antibacterial activity against methicillin resistant Staphylococcus aureus NCTC13277 measured after overnight incubation by microbroth dilution method
Outline: (§2)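 Microbroth dilution: DMSO stocks diluted in water, 2-fold series. Overnight TSB cultures back-diluted to OD 0.01 and mixed 1:1 with compound. Incubated overnight at 37 °C; MIC taken as lowest concentration without visible growth (<0.1 OD600). Run in duplicate; matching DMSO levels checked for effect on growth.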

Acinetobacter baumannii [3] = experiment: Antibacterial activity against Acinetobacter baumannii AYE measured after overnight incubation by microbroth dilution method; outline: as §1
Staphylococcus aureus [4] = experiment: Antibacterial activity against methicillin resistant Staphylococcus aureus NCTC13616 measured after overnight incubation by microbroth dilution method; outline: as §2
Acinetobacter baumannii [5] = experiment: Antibacterial activity against Acinetobacter baumannii ATCC 17978 measured after overnight incubation by microbroth dilution method; outline: as §1
Enterococcus faecalis [6] = experiment: Antibacterial activity against vancomycin resistant Enterococcus faecalis NCTC12201 measured after overnight incubation by microbroth dilution method; outline: as §2
Klebsiella pneumoniae [7] = experiment: Antibacterial activity against Klebsiella pneumoniae NCTC13368 measured after overnight incubation by microbroth dilution method; outline: as §1
Staphylococcus aureus [8] = experiment: Antibacterial activity against methicillin sensitive Staphylococcus aureus NCTC 6571 measured after overnight incubation by microbroth dilution method; outline: as §2
Klebsiella pneumoniae [9] = experiment: Antibacterial activity against Klebsiella pneumoniae M6 measured after overnight incubation by microbroth dilution method; outline: as §1
Pseudomonas aeruginosa [10] = experiment: Antibacterial activity against Pseudomonas aeruginosa PAO1 measured after overnight incubation by microbroth dilution method; outline: as §1
Enterococcus faecalis [11] = experiment: Antibacterial activity against vancomycin resistant Enterococcus faecalis NCTC12204 measured after overnight incubation by microbroth dilution method; outline: as §2
Enterococcus faecalis [12] = experiment: Antibacterial activity against vancomycin sensitive Enterococcus faecalis NCTC775 measured after overnight incubation by microbroth dilution method; outline: as §2

Row | Structure (SMILES) | MIC (Pseudomonas aeruginosa [1]) | MIC (Escherichia coli) | MIC (Staphylococcus aureus [2]) | MIC (Acinetobacter baumannii [3]) | MIC (Staphylococcus aureus [4]) | MIC (Acinetobacter baumannii [5]) | MIC (Enterococcus faecalis [6]) | MIC (Klebsiella pneumoniae [7]) | MIC (Staphylococcus aureus [8]) | MIC (Klebsiella pneumoniae [9]) | MIC (Pseudomonas aeruginosa [10]) | MIC (Enterococcus faecalis [11]) | MIC (Enterococcus faecalis [12])
1 | Cc1cc(CNCCCCCCCCNC(=N)N)c(C)n1-c1ccc(Cl)cc1 | 64 µg/mL (≈ 158 µM) | 16 µg/mL (≈ 39.6 µM) | 8 µg/mL (≈ 19.8 µM) | 64 µg/mL (≈ 158 µM) | 8 µg/mL (≈ 19.8 µM) | 16 µg/mL (≈ 39.6 µM) | 16 µg/mL (≈ 39.6 µM) | > 128 µg/mL | 4 µg/mL (≈ 9.9 µM) | 128 µg/mL (≈ 317 µM) | > 128 µg/mL | 4 to 8 µg/mL (≈ 9.9 to 19.8 µM) | 8 to 16 µg/mL (≈ 19.8 to 39.6 µM)
2 | Cc1c(CNC2CCCCC2)cc(-c2ccc(Cl)cc2)n1-c1ccccc1C(F)(F)F | > 128 µg/mL | > 128 µg/mL | 8 µg/mL (≈ 17.9 µM) | 128 µg/mL (≈ 286 µM) | 8 µg/mL (≈ 17.9 µM) | > 128 µg/mL | 4 µg/mL (≈ 8.95 µM) | > 128 µg/mL | 4 µg/mL (≈ 8.95 µM) | > 128 µg/mL | > 128 µg/mL | 2 µg/mL (≈ 4.47 µM) | 4 µg/mL (≈ 8.95 µM)
3 | Cc1cc(CNC2CCCCC2)c(C)n1-c1ccc(Cl)cc1 | > 64 µg/mL |  | 64 µg/mL (≈ 202 µM) | > 64 µg/mL | 64 µg/mL (≈ 202 µM) | > 64 µg/mL | 32 µg/mL (≈ 101 µM) | > 64 µg/mL | 64 µg/mL (≈ 202 µM) | > 64 µg/mL | > 64 µg/mL | 16 µg/mL (≈ 50.5 µM) | 32 µg/mL (≈ 101 µM)
4 | Cc1c(CNC2CCCCC2)cc(-c2ccc(Cl)cc2)n1-c1ccc([N+](=O)[O-])cc1 | > 128 µg/mL | > 128 µg/mL | 16 µg/mL (≈ 37.7 µM) | 128 µg/mL (≈ 302 µM) | 16 µg/mL (≈ 37.7 µM) | 128 µg/mL (≈ 302 µM) | 8 µg/mL (≈ 18.9 µM) | > 128 µg/mL | 8 µg/mL (≈ 18.9 µM) | > 128 µg/mL | > 128 µg/mL | 4 µg/mL (≈ 9.44 µM) | 8 µg/mL (≈ 18.9 µM)
5 | Cc1c(CNC(C)C)cc(-c2ccc(Cl)cc2)n1-c1ccc(Cl)cc1 | > 128 µg/mL | 32 to 128 µg/mL (≈ 85.7 to 343 µM) | 8 to 16 µg/mL (≈ 21.4 to 42.9 µM) | 64 µg/mL (≈ 171 µM) | 8 µg/mL (≈ 21.4 µM) | 32 µg/mL (≈ 85.7 µM) | 8 µg/mL (≈ 21.4 µM) | > 128 µg/mL | 8 µg/mL (≈ 21.4 µM) | > 128 µg/mL | > 128 µg/mL | 4 µg/mL (≈ 10.7 µM) | 8 µg/mL (≈ 21.4 µM)
6 | Cc1c(CNC2CCC(N)CC2)cc(-c2ccc(Cl)cc2)n1-c1ccc(Cl)cc1 (stereo not given) | 32 µg/mL (≈ 74.7 µM) | 8 µg/mL (≈ 18.7 µM) | 8 µg/mL (≈ 18.7 µM) | 32 µg/mL (≈ 74.7 µM) | 8 µg/mL (≈ 18.7 µM) | 16 µg/mL (≈ 37.3 µM) | 8 µg/mL (≈ 18.7 µM) | 32 µg/mL (≈ 74.7 µM) | 8 µg/mL (≈ 18.7 µM) | 16 µg/mL (≈ 37.3 µM) | 32 µg/mL (≈ 74.7 µM) | 4 µg/mL (≈ 9.34 µM) | 8 µg/mL (≈ 18.7 µM)
7 | Cc1c(CNCCCCCCCCNC(=N)N)cc(-c2ccc(Cl)cc2)n1-c1ccc(Cl)cc1 | 64 µg/mL (≈ 128 µM) | 8 µg/mL (≈ 16 µM) | 4 µg/mL (≈ 7.99 µM) | 32 µg/mL (≈ 63.9 µM) | 4 µg/mL (≈ 7.99 µM) | 8 µg/mL (≈ 16 µM) | 8 µg/mL (≈ 16 µM) | 32 µg/mL (≈ 63.9 µM) | 4 µg/mL (≈ 7.99 µM) | 16 µg/mL (≈ 32 µM) | 128 µg/mL (≈ 256 µM) | 4 µg/mL (≈ 7.99 µM) | 8 µg/mL (≈ 16 µM)
8 | Cc1ccc(C)c(-n2c(-c3ccc(Cl)cc3)cc(CNC3CCCCC3)c2C)c1 | > 128 µg/mL | > 128 µg/mL | 8 µg/mL (≈ 19.7 µM) | > 128 µg/mL | 4 µg/mL (≈ 9.83 µM) | 64 µg/mL (≈ 157 µM) | 4 µg/mL (≈ 9.83 µM) | > 128 µg/mL | 4 µg/mL (≈ 9.83 µM) | > 128 µg/mL | > 128 µg/mL | 2 µg/mL (≈ 4.91 µM) | 4 µg/mL (≈ 9.83 µM)
9 | Cc1c(CNC2CCC(NC(=N)N)CC2)cc(-c2ccc(Cl)cc2)n1-c1ccc([N+](=O)[O-])cc1 (stereo not given) | > 128 µg/mL | 64 µg/mL (≈ 133 µM) | 8 µg/mL (≈ 16.6 µM) | > 128 µg/mL | 8 µg/mL (≈ 16.6 µM) | 64 µg/mL (≈ 133 µM) | 64 µg/mL (≈ 133 µM) | > 128 µg/mL | 4 µg/mL (≈ 8.32 µM) | > 128 µg/mL | > 128 µg/mL | 16 µg/mL (≈ 33.3 µM) | 32 µg/mL (≈ 66.5 µM)
10 | Cc1c(CNCC2CCCCC2)cc(-c2ccc(Cl)cc2)n1-c1ccc(Cl)cc1 | > 128 µg/mL | > 128 µg/mL | 4 µg/mL (≈ 9.36 µM) | > 128 µg/mL | 4 µg/mL (≈ 9.36 µM) | > 128 µg/mL | 4 µg/mL (≈ 9.36 µM) | > 128 µg/mL | 4 µg/mL (≈ 9.36 µM) | > 128 µg/mL | > 128 µg/mL | 2 µg/mL (≈ 4.68 µM) | 2 µg/mL (≈ 4.68 µM)
11 | Cc1cc(CNCc2ccccc2)c(C)n1-c1ccc(Cl)cc1 |  |  | > 128 µg/mL |  | > 128 µg/mL |  | > 128 µg/mL |  | > 128 µg/mL |  |  | 128 µg/mL (≈ 394 µM) | > 128 µg/mL
